Results published in ChEMBL document CHEMBL4177559, “Design, Synthesis, and Evaluation of a Series of Novel Benzocyclobutene Derivatives as General Anesthetics” (J Med Chem, 2017).

How the values were obtained:
[1] = Clearance in Sprague-Dawley rat at 1 mg/kg, iv administered as single dose; type: ADME, organism-based; conditions: in vivo
[2] = Therapeutic index, ratio of LD50 for toxicity in ICR mouse to ED50 for anesthetic effect in ICR mouse; type: organism-based; conditions: in vivo, read-out: Ratio LD50/ED50
How it was run: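 Fasted ICR mice (18−22 g, male and female), 7−9 dose groups of 10, given a single ~10 s iv bolus into the lateral tail vein in 5% DMSO, 5−10% Solutol HS-15, 85−90% saline. Loss of righting reflex scored; ED50 and LD50 derived by nonlinear fitting; TI = LD50/ED50.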

[3] = test system: Rattus norvegicus; assay: Cmax in Sprague-Dawley rat at 1 mg/kg, iv administered as single dose; type: ADME, organism-based; parameters: dose 1 mg/kg, route intravenous; conditions: in vivo
[4] = test system: Mus musculus; assay: Anesthetic activity in iv dosed ICR mouse assessed as onset time for loss of righting reflex administered as single bolus dose; type: functional
How it was run: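 ICR mice (fasted, 18−22 g, 10 per dose group, 7−9 groups) got one tail-vein iv bolus (~10 s) in 5% DMSO/5−10% Solutol HS-15/85−90% saline. Onset was the time from dosing to loss of righting reflex.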

[5] = test system: Mus musculus; assay: Anesthetic activity in iv dosed ICR mouse assessed as anesthetic duration time by measuring loss of righting reflex administered as single bolus dose; type: functional
How it was run: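 Fasted ICR mice (18−22 g, 10 per group) received a single ~10 s lateral tail-vein bolus in 5% DMSO/5−10% Solutol HS-15/saline. Duration was the time from dosing to recovery of righting reflex, recorded at the dose giving 100% loss of righting reflex.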

[6] = AUC in Sprague-Dawley rat at 1 mg/kg, iv administered as single dose; type: ADME, organism-based; conditions: in vivo
[7] = test system: Mus musculus; assay: Anesthetic activity in iv dosed ICR mouse assessed as dose required to produce anesthesia administered as single bolus dose; type: functional
How it was run: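 Fasted ICR mice (18−22 g, male and female) were randomised into 7−9 dose groups of 10 each. Each received one intravenous bolus over about 10 s in the lateral tail vein. Vehicle was 5% DMSO, 5−10% Solutol HS-15 and 85−90% saline. The endpoint was loss of righting reflex, and ED50 was derived by nonlinear fitting of dose–response.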

Row | Compound | clearance [1] | selectivity ratio [2] | Cmax [3] | Time [4] | Time [5] | AUC [6] | ED50 [7]
1 | CC(C)c1ccc2c(c1O)[C@H](C)C2 | 77 mL/min/kg | – | – | – | – | – | –
2 | CC(C)c1ccc2c(c1O)[C@@H](C)C2 | 67 mL/min/kg | – | – | – | – | – | –
3 | CC(C)c1cccc(C(C)C)c1O [PROPOFOL] | – | 2.7 | 384 ng/mL | <10 s | 303.2 s | 77 ng·h/mL | –
4 | CC(C)c1ccc2c(c1O)C(C)(N=[N+]=[N-])C2 (racemic) | – | 5.9 | – | <10 s | 381.7 s | – | 9.4 mg/kg
